These results are taken from ChEMBL document CHEMBL3407371, “Elimination of a cholecystokinin receptor agonist 'trigger' in an effort to develop positive allosteric modulators without intrinsic agonist activity” (Bioorg Med Chem Lett, 2015).

Active and inactive are the calls of the source. No cut-off for these calls is given here.

Assay [1] has as its target T1, Gastrin/cholecystokinin type B receptor (Homo sapiens) (UniProt P32239).
T1 sequence (whole entry): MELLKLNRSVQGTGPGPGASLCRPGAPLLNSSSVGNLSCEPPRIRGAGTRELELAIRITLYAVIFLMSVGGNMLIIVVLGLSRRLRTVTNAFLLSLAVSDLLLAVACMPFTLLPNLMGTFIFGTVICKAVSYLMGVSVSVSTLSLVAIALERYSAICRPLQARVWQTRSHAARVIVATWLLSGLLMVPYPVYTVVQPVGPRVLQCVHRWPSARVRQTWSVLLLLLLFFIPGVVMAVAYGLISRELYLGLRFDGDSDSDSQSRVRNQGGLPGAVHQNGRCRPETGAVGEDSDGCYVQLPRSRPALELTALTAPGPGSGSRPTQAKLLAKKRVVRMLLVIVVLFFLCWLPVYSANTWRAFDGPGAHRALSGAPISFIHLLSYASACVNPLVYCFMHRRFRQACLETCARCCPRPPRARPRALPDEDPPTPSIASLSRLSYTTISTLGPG
Kind of assay: Activity at CCK2R (unknown origin) expressed in CHO cells assessed as stimulation of intracellular calcium responses. Type of assay: functional, cell-based. An outline of the steps:
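Intact CHO cell lines stably expressing CCK1R or CCK2R; intracellular calcium measured after adding compound alone. […] Peak responses and EC50 values taken from concentration-response curves. Duplicate determinations, at least three independent experiments, means ± S.E.M.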

The target of assay [2] is T2, Cholecystokinin receptor type A (Homo sapiens, UniProt P32238, N98T). Type of assay: cell-based, CHO.
T2 sequence (P32238 whole entry N98T): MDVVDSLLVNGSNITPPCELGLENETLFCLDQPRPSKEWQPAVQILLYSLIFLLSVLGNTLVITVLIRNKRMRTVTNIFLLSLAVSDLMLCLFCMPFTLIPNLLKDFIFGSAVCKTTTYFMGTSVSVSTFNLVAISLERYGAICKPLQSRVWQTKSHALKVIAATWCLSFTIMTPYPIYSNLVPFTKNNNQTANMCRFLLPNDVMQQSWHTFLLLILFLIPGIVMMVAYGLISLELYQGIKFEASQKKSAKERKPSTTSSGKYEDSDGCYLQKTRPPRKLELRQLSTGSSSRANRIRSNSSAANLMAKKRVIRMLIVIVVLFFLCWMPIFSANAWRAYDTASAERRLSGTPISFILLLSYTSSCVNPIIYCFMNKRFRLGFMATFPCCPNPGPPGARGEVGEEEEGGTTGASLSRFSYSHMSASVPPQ
Assay [3] deals with T3, Cholecystokinin receptor type A (Homo sapiens, UniProt P32238). Type of assay: cell-based. Conditions: cho.
For assay [4], the target named is T4, Cholecystokinin receptor type A (Homo sapiens) (UniProt P32238).
T4 sequence (whole entry): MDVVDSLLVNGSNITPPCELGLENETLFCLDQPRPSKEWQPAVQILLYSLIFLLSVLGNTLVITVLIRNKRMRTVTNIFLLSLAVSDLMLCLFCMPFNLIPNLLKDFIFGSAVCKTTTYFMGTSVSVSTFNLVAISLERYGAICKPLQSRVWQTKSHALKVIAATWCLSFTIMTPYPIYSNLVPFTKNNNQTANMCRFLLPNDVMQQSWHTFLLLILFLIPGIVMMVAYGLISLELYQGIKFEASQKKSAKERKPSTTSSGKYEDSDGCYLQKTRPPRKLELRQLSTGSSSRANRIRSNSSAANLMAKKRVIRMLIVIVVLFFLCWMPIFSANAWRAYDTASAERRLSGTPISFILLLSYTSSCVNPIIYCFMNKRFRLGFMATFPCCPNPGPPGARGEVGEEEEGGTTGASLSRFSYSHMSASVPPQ
Conditions: CHO, 1 uM.

Assay [5] deals with T5, Gastrin/cholecystokinin type B receptor (Homo sapiens, UniProt P32239).
T5 sequence (P32239 whole entry): T1 sequence (whole entry)
It is filed as cell-based, CHO.

The target in assay [6] is T5, Gastrin/cholecystokinin type B receptor. Type of assay: cell-based, CHO. The source holds these as a separate data set.
The target of assay [7] is T6, Cholecystokinin receptor type A (Homo sapiens, UniProt P32238).
T6 sequence (P32238 whole entry): T4 sequence (whole entry)
Kind of assay: Activity at CCK1R (unknown origin) expressed in CHO cells assessed as stimulation of intracellular calcium responses. It is filed as functional, cell-based. The essentials: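 Intact CHO cell lines stably expressing CCK1R or CCK2R; intracellular calcium measured after adding compound alone. Peak responses and EC50 values taken from concentration-response curves. Duplicate determinations, at least three independent experiments, means ± S.E.M.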
Background: Calcium flux is commonly read through the fluorescence of an indicator in the cells.

In assay [8] the target is T7, Cholecystokinin receptor type A (Homo sapiens, UniProt P32238, T117V/T118S). Type of assay: cell-based, CHO.
T7 sequence (P32238 whole entry T117V/T118S): as the sequence (P32238 whole entry N98T) above, with T98N, T117V, T118S counted along it
Assay [9] addresses T3, Cholecystokinin receptor type A. Type of assay: cell-based. Conditions: cho. The source holds these as a separate data set.
Assay [10] concerns the target T8, Cholecystokinin receptor type A (Homo sapiens, UniProt P32238, L356H). It is filed as cell-based, CHO.
Assay [11] concerns the target T2, Cholecystokinin receptor type A. Type of assay: cell-based, CHO. This is another data set of the same source.
Assay [12] deals with T7, Cholecystokinin receptor type A. Type of assay: cell-based, CHO. The source holds these as a separate data set.
Assay [13] deals with T3, Cholecystokinin receptor type A. It is filed as cell-based. The settings on record: cho. The source holds these as a separate data set.
In assay [14] the target is T8, Cholecystokinin receptor type A. It is filed as cell-based, CHO. The source holds these as a separate data set.
In assay [15] the target is T6, Cholecystokinin receptor type A. Type of assay: cell-based, CHO.
The target is the same in assay [16]. Type of assay: cell-based, CHO. This is another data set of the same source.
Assay [17] has as its target T5, Gastrin/cholecystokinin type B receptor. Type of assay: cell-based, CHO. The source holds these as a separate data set.
The target in assay [18] is T6, Cholecystokinin receptor type A. It is filed as functional, cell-based. Conditions: cho.

T8 sequence (P32238 whole entry L356H): as the sequence (P32238 whole entry N98T) above, with T98N, L356H counted along it

Consider `O=C(CN1C(=O)C(NC(=O)Nc2ccccc2)C(=O)N(c2ccccc2)c2ccccc21)Nc1ccccc1` (stereo not given), for which the result in [1] was inactive. In addition, the IC50 result in [2] (cho) and in assay [3] was “Not Active” each time. Moreover, in [4], the inhibition result is “inactive”.
Take `COc1ccc(N(C)C(=O)CN2C(=O)C(NC(=O)Nc3ccccc3)C(=O)N(c3ccccc3)c3ccccc32)cc1` (stereo not given): the IC50 (in general, the concentration needed to halve the response being measured) in [5] is 48.6 nM; in [6], 20.3 nM; in assay [2] (read-out: IC50), 875 nM; in [8] it was 50.2 nM; in assay [9], over 1000 nM; in assay [10], 233 nM. The IC50 in [11] is 40.3 nM; in assay [12], 334 nM; in [13] it was 151 nM; in assay [14] it was 153 nM; in assay [3] it was “Not Active”. Besides, the concentration giving a half-maximal response (EC50) (usually the concentration needed to bring the measured effect to its halfway point) in [7] amounted to 90 nM. For the same compound, in assay [1], the outcome was inactive. Also, the inhibition entry in assay [4] was “inactive”.
As for `CC(C)N(C(=O)CN1C(=O)[C@H](NC(=O)Nc2cccc(C(=O)O)c2)C(=O)N(c2ccccc2)c2ccccc21)c1ccccc1`, the IC50 in [15] is 105 nM; in assay [5] it was 5.6 nM; in assay [16] it was 128 nM; in assay [17], 2.7 nM. For the same compound, the EC50 in assay [7] is 0.8 nM; in assay [18], “Not Active”. In assay [1], the outcome was inactive.
